Compound activity (PubChem)
Compounds with a hit are over-represented: about 2.9% of the library has one in this group of screens.
E-selectin induc: induces E-selectin expression in human endothelial cells. P16581. HUVEC E-selectin immunofluorescence imaging; normalized: neutral wells 0, TNF-alpha wells 100. activation, % at 7.58 µM. 260,000 tested, 0.37% active;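 active means mean E-selectin-positive cell signal at least 10% of the positive control, reached in at least 60% of replicates, without over 20% cell loss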
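Assay system: HUVEC primary endothelial cells. Input: 3,000 HUVEC seeded per well. Doses: one compound dose added by pin transfer. Read-out basis: % PE-positive cells. Benchmarks: TNF-alpha high, DMSO low. Detection: immunofluorescence imaging. Buffer or medium: EGM-2, gelatin.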
SIRT5 inh: inhibitors of human sirtuin-5 desuccinylase | AID 652115 | Purified SirT5, succinyl-peptide AMC, trypsin-coupled fluorescence | 330,000 tested, 1.1% active | Q9NXA8 | inhibition, % at 15 µM; in the data active means inhibition above about 15%
Target sequence (Q9NXA8 whole entry, looked up): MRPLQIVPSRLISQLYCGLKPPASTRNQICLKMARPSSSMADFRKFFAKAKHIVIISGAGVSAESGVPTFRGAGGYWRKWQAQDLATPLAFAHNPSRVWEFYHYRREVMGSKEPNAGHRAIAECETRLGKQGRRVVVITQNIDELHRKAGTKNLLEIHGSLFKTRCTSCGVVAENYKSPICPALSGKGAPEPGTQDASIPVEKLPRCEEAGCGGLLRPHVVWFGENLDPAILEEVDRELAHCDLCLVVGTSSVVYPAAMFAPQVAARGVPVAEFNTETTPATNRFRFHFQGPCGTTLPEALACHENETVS
DENV2 CPE rescue: DENV2-induced cell death inhibition. DENV2-infected cells, cytopathic effect rescue, plate reader. CPE inhibition, % at 9.99 µM. 350,000 tested, 1.7% active. AID 651640; in the data active means CPE inhibition above about 20%, passing the limit was not always enough; tested in BHK-21 cells;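 further: 0% = median of neutral control wells and 100% = median of positive control wells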
Active calls of the source: *; u = inconclusive; x = not tested or not shown; ! = not confirmed by another sample.

SMILES | E-selectin induc | SIRT5 inh | DENV2 CPE rescue
COc1ccc(-c2nc(CS(=O)CC(=O)NCc3ccc(Cl)cc3)c(C)o2)cc1 (stereo not drawn) | -1 | -2 | 0
CCCC(=O)N1CC2(CCN(C(C)=O)CC2)c2c(n(C)c3cc(OC)ccc23)[C@@H]1CO | 0 | -1 | -1
COC(=O)C1CCN(Cc2cn(-c3ccccc3)nc2-c2ccc3c(c2)OCO3)CC1 | 5 | -2 | -5
C[C@@H]1CN([C@H](C)CO)C(=O)Cc2cc(NC(=O)CCCN(C)C)ccc2O[C@H]1CN(C)S(=O)(=O)c1ccc(F)cc1 | 0 | -6 | -2
CO[C@H]1CN(C)C(=O)c2ccc(NC(=O)c3nc4ccccc4s3)cc2OC[C@@H](C)N(Cc2ccncc2)C[C@@H]1C | 0 | 3 | -9
C[C@@H]1CN([C@@H](C)CO)C(=O)c2c(c3ccccc3n2C)-c2ccccc2CO[C@@H]1CN(C)Cc1cccc(O)c1 | 0 | 23* | -3
O=C(Nc1cc(F)ccc1F)N1CC(=O)N2[C@H](CO)[C@@H](c3ccc(-c4ccccc4)cc3)[C@H]2C1 | 0 | -8 | u
NS(=O)(=O)c1ccc(CCNC(=O)c2ccc(C#CC3(O)CCCCC3)cc2)cc1 | 0 | 112* | 0
CCCNC(=S)NNC(=O)c1cc(C2CC2)nc2ccccc12 | 0 | -2 | 25*
C[C@@H]1CN([C@H](C)CO)C(=O)c2cc(C#C[C@@H](C)O)cnc2O[C@H]1CN(C)C(=O)Nc1ccc(F)cc1 | 1 | -3 | 19
C[C@@H]1CN([C@@H](C)CO)C(=O)c2cc(NC(=O)Nc3ccc(F)cc3)ccc2O[C@@H](C)CCCCO[C@@H]1CN(C)Cc1ccc(C(F)(F)F)cc1 | x | 3 | -2
N#Cc1ccc(NCC(=O)N2CCN(S(=O)(=O)c3ccccc3)CC2)cc1 | 0 | 0 | -2
Cc1ccccc1Oc1ccc(NC(=O)C2CC=CCC2C(=O)O)cc1 (stereo not drawn) | 0 | -5 | -5
O=C(CN1CCN(S(=O)(=O)c2ccc3ccccc3c2)CC1)Nc1ccc(N2CCOCC2)cc1 | 4 | 0 | -12
COc1ccccc1-c1ccc(=O)n(CC(=O)NCC2CCCO2)n1 (stereo not drawn) | 0 | 2 | x
Cc1cccc(COC[C@H](Cc2ccccc2)N2CCN(C(=O)c3cc(Cl)cc(Cl)c3)CCC2=O)c1 | -7 | 41* | -10
COc1ccc(C(CNC(=O)CNC(=O)c2ccccc2)N2CCCC2)cc1 (stereo not drawn) | x | -1 | 5
Oc1ccccc1NCC(O)Cn1ccc2ccccc21 (stereo not drawn) | 6 | x | x
CC(C)(C)C1CCC(=NNC(=O)c2cc3c(s2)CCCC3)CC1 (stereo not drawn) | 0 | -5 | 9
CCN1C(=O)[C@H]2[C@H]3CN=C(SCc4ccc(C#N)cc4)N3[C@@](C)(C(=O)OC)[C@H]2C1=O | x | 12 | -9
COc1ccccc1CNC(=O)c1cc(C)nn1-c1ccccc1 | 7 | -5 | 0
CC(=O)n1cc([C@@H]2C=C(C(=O)O)O[C@H](OCc3ccc(CO)cc3)C2)c2ccccc21 | 0 | 1 | 28*!
C[C@H](CO)N1C[C@H](C)[C@@H](CN(C)S(=O)(=O)c2ccc(Cl)cc2)Oc2ccc(NC(=O)Nc3cccc4ccccc34)cc2CC1=O | 0 | 12 | 42*
CC(C)NC(=O)N(C)C[C@@H]1OCc2ccccc2-c2c(n(C)c3ccccc23)C(=O)N([C@H](C)CO)C[C@H]1C | 0 | 9 | -6
Cc1noc(C)c1S(=O)(=O)Nc1ccc2c(c1)C(=O)N([C@H](C)CO)C[C@H](C)[C@@H](CN(C)Cc1ccc(C(=O)O)cc1)OCCCC[C@@H](C)O2 | 0 | 12 | 16
SMILES | E-selectin induc | SIRT5 inh | DENV2 CPE rescue
COc1ccc(C(=O)N2CCCCC2c2cc(C(=O)NCc3cccnc3)no2)cc1 (stereo not drawn) | 0 | 2 | 33*
C[C@@H]1CN([C@H](C)CO)C(=O)c2cc(C#Cc3cccnc3)cnc2O[C@@H]1CN(C)C(=O)CN(C)C | 0 | -12 | 35*
Cc1noc(C)c1S(=O)(=O)Nc1ccc2c(c1)CC(=O)N([C@H](C)CO)C[C@H](C)[C@H](CN(C)Cc1ccc(-c3ccccc3)cc1)O2 | 1 | 15* | 8
O=C(Nc1ccc2c(c1)OCO2)N1[C@@H]2CNC[C@H]1C2c1ccc(/C=C/c2ccccc2)cc1 (stereo partly drawn) | 0 | 5 | 79*
C#CCSc1nnnn1-c1ccc(OCC)cc1 | x | 0 | -4
Cc1noc(C)c1S(=O)(=O)Nc1ccc2c(c1)C(=O)N([C@H](C)CO)C[C@@H](C)[C@@H](CN(C)Cc1ccc(C(=O)O)cc1)O2 | 0 | -22 | -4
Cc1ccc(S(=O)(=O)N(C)C[C@@H]2Oc3ccc(NC(=O)NC4CCCCC4)cc3CC(=O)N([C@H](C)CO)C[C@H]2C)cc1 | 0 | x | 3
O=S(=O)(c1ccccc1)n1cc(-c2ccccn2)c(N2CCOCC2)n1 | x | 0 | 2
O=C(c1cccc(F)c1)N1CC[C@@H]2[C@@H](CO)Nc3ccc(C#Cc4ccccc4)cc3[C@@H]21 | 1 | 4 | -5
COc1cc(C(=O)N2CCCCC2c2cc(C(=O)NCc3cccnc3)no2)cc(OC)c1C (stereo not drawn) | 0 | -4 | -1
CCC1(c2ccc(F)cc2)NC(=O)N(CC(=O)Nc2cccc(S(=O)(=O)N3CCCCC3)c2)C1=O (stereo not drawn) | 0 | 15* | 6
C[C@@H]1CN([C@@H](C)CO)C(=O)CCCn2nncc2CO[C@H]1CN(C)Cc1cccc(C(=O)O)c1 | 0 | -30 | u
O=C(C1=C[C@@H](C2CC2)C[C@@H](OCc2ccc(CO)cc2)O1)N1CCCCCCC1 | x | -5 | 4
Cc1ccc(CN(C)c2ccc(S(=O)(=O)N3CCCC3)cn2)cc1 | x | 3 | 25*
COc1ccccc1C(=O)NCCC(=O)N1CCN(C(=O)c2ccco2)CC1 | -2 | 4 | u
CCC(=O)N(C)C[C@@H]1Oc2ncc(-c3ccc(F)cc3)cc2C(=O)N([C@@H](C)CO)C[C@@H]1C | 0 | 24* | -4
Cc1ccc(S(=O)(=O)N2[C@@H](c3ccc(Br)cc3)C(C(=O)O)=CC[C@H]2c2ccc(C(C)C)cc2)cc1 | 0 | 15* | 23*
CN1CCN(C(=O)C[C@@H]2CC[C@H]3[C@@H](COC[C@H](O)CN3C(=O)Nc3ccc(F)cc3)O2)CC1 | 0 | 5 | -1
COc1cc2cc(C[C@H](C)O)oc(=O)c2cc1OC | 0 | x | x
O=C(Nc1ccc(F)cc1)N1CCCCN2[C@H](CO)[C@@H](c3ccc(-c4ccncc4)cc3)[C@@H]2C1 | 0 | 0 | -13
CC(C)(C)[S@](=O)N1Cc2cc(C(=O)N[C@H]3CCN(Cc4ccccc4)C3)nc(-c3cccc(-c4ccncc4)c3)c2[C@@H]1CCO | 62* | 8 | -3
COc1ccc(-n2c(CN3CCN(Cc4ccccc4)CC3)nc3ccc([N+](=O)[O-])cc3c2=O)c(OC)c1 | 0 | 35* | 8
N#CCCN1CCN(CCC#N)c2ccccc21 | 0 | x | 5
C[C@H](CO)N1C[C@H](C)[C@H](CN(C)CC2CCCCC2)Oc2c(NS(=O)(=O)c3cccs3)cccc2C1=O | x | -1 | 0
C[C@H](CO)N1C[C@H](C)[C@H](CN(C)Cc2cccc(F)c2)Oc2ncc(C3=CCCCC3)cc2C1=O | 0 | x | 23*
Cc1ccccc1CNc1ncnc2cc(Cl)ccc12 | 51* | -4 | -3
NCCCCCNC(=O)[C@@H]1C[C@@H]2C(=O)NCC(=O)N2[C@@H]1c1cccc(OCCO)c1 | x | 1 | 0
